Measurements reported in ChEMBL document CHEMBL1165965, “Synthesis and structure-activity relationships of 1,2,3,4-tetrahydropyrido[2,3-b]pyrazines as potent and selective inhibitors of the anaplastic lymphoma kinase” (Bioorg Med Chem, 2010).

Experiments:
[1] = molecular target: Mitogen-activated protein kinase 6 (Homo sapiens) (UniProt Q16659); test: Inhibition of ERK3 at 1 uM
[2] = molecular target: Phosphatidylinositol 4-phosphate 3-kinase C2 domain-containing subunit beta (Homo sapiens) (UniProt O00750); test: Inhibition of PIK3C2B at 1 uM
Phosphatidylinositol 4-phosphate 3-kinase C2 domain-containing subunit beta (Homo sapiens), sequence (O00750 whole entry, the tested form may be a part): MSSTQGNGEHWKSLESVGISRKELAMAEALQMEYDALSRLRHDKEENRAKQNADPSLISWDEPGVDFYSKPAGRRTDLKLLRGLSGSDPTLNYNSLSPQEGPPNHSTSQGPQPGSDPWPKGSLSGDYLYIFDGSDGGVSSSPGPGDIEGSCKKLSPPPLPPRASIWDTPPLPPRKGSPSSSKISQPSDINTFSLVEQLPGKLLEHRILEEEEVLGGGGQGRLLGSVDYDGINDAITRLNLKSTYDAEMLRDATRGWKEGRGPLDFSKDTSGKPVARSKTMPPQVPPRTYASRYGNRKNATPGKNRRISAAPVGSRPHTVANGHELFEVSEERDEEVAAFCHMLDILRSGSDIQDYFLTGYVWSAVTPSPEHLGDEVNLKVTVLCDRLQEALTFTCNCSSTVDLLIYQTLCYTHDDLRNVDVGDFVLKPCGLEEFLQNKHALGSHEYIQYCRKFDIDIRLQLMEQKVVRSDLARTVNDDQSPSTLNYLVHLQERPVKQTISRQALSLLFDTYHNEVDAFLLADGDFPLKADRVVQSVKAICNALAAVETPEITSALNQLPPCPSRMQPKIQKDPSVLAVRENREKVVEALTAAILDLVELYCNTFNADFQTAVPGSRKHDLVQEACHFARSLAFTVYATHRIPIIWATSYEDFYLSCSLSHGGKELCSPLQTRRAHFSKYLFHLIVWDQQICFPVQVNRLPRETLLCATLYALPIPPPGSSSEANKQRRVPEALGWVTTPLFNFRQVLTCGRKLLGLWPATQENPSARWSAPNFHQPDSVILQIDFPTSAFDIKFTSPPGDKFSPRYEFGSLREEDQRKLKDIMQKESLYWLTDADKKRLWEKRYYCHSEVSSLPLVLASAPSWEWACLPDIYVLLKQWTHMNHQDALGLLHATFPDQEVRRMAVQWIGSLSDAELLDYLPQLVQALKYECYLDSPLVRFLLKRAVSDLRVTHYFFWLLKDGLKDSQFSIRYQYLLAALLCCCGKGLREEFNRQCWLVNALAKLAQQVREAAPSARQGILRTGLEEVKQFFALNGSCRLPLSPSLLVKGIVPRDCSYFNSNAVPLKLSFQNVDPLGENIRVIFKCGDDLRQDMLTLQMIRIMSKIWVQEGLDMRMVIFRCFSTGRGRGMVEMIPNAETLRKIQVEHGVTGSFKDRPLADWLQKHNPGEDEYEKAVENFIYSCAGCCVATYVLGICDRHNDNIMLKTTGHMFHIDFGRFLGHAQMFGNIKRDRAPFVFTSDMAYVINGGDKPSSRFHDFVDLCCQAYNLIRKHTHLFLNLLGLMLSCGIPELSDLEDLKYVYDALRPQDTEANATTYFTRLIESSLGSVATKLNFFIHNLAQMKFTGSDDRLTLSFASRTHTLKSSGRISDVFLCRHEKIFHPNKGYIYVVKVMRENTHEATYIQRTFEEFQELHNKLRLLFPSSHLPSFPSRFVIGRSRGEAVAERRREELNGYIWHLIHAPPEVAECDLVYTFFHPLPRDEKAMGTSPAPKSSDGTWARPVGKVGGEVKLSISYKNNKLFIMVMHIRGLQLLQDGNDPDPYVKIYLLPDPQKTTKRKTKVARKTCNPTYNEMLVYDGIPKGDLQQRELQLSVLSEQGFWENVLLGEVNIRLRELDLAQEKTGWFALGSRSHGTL

[3] = molecular target: Mitogen-activated protein kinase 10 (Homo sapiens) (UniProt P53779); test: Inhibition of JNK3 at 1 uM
Mitogen-activated protein kinase 10 (Homo sapiens), sequence (P53779 whole entry): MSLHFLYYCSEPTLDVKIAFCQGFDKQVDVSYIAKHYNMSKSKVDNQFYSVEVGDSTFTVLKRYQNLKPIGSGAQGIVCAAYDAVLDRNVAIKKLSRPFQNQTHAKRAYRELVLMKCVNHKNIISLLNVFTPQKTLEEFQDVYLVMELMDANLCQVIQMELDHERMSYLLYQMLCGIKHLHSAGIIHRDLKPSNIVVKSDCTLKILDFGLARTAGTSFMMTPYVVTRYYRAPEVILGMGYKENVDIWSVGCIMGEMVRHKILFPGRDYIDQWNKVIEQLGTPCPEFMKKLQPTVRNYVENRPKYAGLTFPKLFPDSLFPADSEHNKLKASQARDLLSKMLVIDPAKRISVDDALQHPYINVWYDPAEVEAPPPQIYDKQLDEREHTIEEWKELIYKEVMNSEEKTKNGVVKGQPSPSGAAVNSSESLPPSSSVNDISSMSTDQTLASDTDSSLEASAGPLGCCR
Outline: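 Single-concentration screen on the Ambit KINOMEscan platform, run against a panel of 250–400 kinases. Per-kinase inhibition was also summarized as S(90), the fraction of kinases inhibited by more than 90%.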

[4] = molecular target: T1, Protein kinase C epsilon type (Homo sapiens) (UniProt Q02156); test: Inhibition of PRKCE at 1 uM
T1 sequence (whole entry): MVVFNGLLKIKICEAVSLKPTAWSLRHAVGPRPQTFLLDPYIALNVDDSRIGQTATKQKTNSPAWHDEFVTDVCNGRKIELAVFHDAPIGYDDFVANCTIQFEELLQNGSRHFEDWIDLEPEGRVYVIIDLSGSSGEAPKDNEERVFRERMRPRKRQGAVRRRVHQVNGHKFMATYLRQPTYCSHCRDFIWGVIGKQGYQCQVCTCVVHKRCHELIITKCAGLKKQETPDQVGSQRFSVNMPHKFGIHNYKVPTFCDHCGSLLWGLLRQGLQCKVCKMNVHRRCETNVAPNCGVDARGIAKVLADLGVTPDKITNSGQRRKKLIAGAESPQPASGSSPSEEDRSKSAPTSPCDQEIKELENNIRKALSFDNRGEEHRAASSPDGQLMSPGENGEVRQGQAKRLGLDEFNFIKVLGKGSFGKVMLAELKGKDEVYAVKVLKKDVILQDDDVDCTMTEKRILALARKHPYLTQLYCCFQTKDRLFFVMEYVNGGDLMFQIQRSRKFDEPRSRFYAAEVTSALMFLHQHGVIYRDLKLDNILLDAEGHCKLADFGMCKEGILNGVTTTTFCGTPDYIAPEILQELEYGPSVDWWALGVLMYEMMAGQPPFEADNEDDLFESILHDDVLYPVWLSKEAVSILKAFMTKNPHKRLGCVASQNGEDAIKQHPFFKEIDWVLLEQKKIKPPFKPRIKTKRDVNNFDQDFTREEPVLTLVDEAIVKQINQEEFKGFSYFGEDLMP

[5] = molecular target: T2, Dual specificity mitogen-activated protein kinase kinase 4 (Homo sapiens) (UniProt P45985); test: Inhibition of MEK4 at 1 uM
T2 sequence (whole entry): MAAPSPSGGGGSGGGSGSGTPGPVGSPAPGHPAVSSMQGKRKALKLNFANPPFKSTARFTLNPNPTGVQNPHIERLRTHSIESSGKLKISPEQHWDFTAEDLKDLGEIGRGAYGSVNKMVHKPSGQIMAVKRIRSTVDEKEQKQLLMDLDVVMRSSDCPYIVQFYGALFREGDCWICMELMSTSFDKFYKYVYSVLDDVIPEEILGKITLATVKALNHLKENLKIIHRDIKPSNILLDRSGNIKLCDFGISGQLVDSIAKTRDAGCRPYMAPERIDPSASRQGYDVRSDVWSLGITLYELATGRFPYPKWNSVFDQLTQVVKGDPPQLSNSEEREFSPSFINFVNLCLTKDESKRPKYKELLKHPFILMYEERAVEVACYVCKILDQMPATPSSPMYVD

[6] = molecular target: Epidermal growth factor receptor (Homo sapiens) (UniProt P00533); test: Inhibition of EGFR at 1 uM
Epidermal growth factor receptor (Homo sapiens), sequence (P00533 whole entry): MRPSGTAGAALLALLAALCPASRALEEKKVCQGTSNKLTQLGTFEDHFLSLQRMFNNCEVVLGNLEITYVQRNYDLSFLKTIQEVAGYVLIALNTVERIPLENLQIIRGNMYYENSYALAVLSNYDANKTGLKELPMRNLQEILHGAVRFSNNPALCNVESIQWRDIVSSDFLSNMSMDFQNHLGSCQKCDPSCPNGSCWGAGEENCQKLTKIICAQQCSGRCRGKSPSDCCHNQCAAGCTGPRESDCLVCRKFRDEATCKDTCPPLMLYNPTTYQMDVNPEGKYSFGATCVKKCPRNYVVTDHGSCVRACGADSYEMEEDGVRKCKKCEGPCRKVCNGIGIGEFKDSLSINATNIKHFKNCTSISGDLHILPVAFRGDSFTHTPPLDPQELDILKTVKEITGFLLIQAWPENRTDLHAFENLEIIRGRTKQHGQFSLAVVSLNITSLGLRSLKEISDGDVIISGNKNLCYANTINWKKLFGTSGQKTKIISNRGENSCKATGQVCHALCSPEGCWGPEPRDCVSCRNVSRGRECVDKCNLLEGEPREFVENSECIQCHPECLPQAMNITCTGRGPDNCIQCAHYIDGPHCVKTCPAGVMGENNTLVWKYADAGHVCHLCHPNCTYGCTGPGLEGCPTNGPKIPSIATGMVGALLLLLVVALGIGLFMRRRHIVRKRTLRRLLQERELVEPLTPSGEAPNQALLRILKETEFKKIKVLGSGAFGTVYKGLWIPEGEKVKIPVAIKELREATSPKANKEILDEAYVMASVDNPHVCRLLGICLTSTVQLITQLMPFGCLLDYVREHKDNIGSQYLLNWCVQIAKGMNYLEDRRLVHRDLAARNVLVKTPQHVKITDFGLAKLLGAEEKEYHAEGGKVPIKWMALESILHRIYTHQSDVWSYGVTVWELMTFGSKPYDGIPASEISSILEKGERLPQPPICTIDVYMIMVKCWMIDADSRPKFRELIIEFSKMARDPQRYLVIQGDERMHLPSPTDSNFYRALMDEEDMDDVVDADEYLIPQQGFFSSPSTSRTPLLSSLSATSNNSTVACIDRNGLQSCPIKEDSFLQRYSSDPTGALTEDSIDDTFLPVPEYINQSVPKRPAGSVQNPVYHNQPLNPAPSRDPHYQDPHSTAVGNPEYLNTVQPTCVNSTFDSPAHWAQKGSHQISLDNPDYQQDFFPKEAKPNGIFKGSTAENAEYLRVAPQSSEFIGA
Outline: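 Single-concentration screen using Ambit Bioscience KINOMEscan technology across a panel of 250–400 kinases. Per-kinase inhibition from this screen was summarized as S(90), the fraction of kinases inhibited by more than 90%.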

[7] = molecular target: Serine/threonine-protein kinase MARK2 (Homo sapiens) (UniProt Q7KZI7); test: Inhibition of MARK2 at 1 uM
Serine/threonine-protein kinase MARK2 (Homo sapiens), sequence (Q7KZI7 whole entry): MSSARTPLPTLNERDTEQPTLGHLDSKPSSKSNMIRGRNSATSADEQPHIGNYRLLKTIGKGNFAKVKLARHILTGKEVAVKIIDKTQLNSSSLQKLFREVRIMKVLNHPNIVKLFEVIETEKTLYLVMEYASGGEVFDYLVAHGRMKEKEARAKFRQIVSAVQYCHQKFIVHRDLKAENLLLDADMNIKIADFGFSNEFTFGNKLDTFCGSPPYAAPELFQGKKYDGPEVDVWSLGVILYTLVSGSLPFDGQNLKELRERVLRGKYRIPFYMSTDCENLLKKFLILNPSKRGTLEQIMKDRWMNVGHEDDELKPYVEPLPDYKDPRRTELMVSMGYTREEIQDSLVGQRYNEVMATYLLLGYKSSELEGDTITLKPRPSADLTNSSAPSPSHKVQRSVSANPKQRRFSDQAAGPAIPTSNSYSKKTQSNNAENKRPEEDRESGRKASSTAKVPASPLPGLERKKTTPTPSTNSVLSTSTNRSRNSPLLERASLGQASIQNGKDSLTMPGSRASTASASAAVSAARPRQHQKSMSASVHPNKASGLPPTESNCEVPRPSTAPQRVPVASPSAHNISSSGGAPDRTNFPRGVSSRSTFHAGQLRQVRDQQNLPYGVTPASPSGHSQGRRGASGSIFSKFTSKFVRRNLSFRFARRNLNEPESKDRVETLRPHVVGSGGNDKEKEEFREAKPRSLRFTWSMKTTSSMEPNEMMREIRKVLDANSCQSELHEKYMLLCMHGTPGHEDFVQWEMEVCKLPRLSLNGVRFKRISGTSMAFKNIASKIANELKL
Outline: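 Kinase-panel screen using KINOMEscan technology, with 250–400 kinases per panel. Each compound was tested at a single concentration, and inhibition of each kinase was recorded. Selectivity was summarised as S(90), the fraction of kinases inhibited by more than 90%.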

[8] = molecular target: T3, Serine/threonine-protein kinase LATS1 (Homo sapiens) (UniProt O95835); test: Inhibition of LATS1 at 1 uM
T3 sequence (whole entry): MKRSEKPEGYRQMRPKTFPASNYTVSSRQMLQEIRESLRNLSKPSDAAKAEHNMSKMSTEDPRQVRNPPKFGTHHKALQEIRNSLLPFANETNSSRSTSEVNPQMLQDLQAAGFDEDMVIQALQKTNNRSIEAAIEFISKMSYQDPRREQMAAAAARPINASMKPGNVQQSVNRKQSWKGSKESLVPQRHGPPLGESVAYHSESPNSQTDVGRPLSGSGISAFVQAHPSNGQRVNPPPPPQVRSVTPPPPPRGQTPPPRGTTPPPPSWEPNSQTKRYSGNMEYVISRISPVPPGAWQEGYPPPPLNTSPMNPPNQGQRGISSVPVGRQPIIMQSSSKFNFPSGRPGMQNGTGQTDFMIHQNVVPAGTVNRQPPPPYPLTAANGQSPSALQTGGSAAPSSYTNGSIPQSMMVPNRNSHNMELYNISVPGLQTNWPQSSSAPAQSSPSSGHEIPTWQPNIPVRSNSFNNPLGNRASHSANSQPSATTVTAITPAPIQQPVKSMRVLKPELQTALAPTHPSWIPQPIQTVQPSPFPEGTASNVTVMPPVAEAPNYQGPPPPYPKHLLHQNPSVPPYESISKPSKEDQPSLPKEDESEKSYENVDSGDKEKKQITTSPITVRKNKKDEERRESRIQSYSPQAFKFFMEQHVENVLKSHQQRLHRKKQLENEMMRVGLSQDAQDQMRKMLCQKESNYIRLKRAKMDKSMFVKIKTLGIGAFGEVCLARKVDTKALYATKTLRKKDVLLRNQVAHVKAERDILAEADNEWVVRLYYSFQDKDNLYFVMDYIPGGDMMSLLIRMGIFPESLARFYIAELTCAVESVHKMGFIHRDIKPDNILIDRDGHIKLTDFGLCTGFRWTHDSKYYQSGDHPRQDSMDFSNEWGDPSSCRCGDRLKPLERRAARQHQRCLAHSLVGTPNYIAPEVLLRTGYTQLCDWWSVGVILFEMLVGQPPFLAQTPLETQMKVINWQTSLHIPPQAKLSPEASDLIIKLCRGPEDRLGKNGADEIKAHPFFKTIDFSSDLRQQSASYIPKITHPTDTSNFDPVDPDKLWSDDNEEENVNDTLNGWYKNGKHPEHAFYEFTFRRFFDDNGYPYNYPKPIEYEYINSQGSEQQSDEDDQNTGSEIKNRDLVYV

Mitogen-activated protein kinase 6 (Homo sapiens), sequence (Q16659 whole entry, the tested form may be a part): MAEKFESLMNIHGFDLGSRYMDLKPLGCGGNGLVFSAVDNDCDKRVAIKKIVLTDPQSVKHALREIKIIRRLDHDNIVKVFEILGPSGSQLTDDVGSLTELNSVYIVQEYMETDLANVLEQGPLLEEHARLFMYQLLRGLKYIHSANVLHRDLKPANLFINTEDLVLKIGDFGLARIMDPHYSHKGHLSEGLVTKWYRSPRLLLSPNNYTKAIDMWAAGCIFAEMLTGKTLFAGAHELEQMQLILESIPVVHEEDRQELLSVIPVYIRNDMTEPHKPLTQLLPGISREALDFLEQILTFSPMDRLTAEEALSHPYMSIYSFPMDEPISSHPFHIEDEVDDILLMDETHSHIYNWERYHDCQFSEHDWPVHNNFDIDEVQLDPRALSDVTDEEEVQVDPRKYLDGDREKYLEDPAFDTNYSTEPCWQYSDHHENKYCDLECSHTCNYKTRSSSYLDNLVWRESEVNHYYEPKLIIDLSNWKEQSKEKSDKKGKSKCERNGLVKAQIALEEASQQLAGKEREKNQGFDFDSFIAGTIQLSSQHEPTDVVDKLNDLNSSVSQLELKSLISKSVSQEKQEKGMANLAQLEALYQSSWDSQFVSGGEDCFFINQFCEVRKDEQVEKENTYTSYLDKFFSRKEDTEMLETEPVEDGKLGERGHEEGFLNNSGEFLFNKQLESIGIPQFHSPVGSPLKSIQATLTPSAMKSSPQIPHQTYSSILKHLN

Row | inhibition [1] | inhibition [2] | inhibition [3] | inhibition [4] | inhibition [5] | inhibition [6] | inhibition [7] | inhibition [8] | SMILES
1 | < 50% | < 50% | < 50% | < 50% | < 50% | < 50% | < 50% | < 50% | CN1CCN(c2ccc(-c3cnc4c(c3)N(Cc3cc(Cl)ccc3C(F)(F)F)CCN4)cn2)CC1
2 | – | – | < 50% | – | – | < 50% | 85% | – | O=C(O)c1ccc(-c2cnc3c(c2)N(Cc2cc(Cl)ccc2C(F)(F)F)CCN3)cc1
3 | – | – | < 50% | – | – | < 50% | 72.3% | – | O=C(c1ccc(-c2cnc3c(c2)N(Cc2cc(Cl)ccc2C(F)(F)F)CCN3)cc1)N1CCC(N2CCCC2)CC1
4 | – | – | < 50% | – | – | < 50% | < 50% | – | COC1CCN(C(=O)c2ccc(-c3cnc4c(c3)N(Cc3cc(Cl)ccc3C(F)(F)F)CCN4)cc2)CC1
5 | < 50% | < 50% | < 50% | < 50% | < 50% | < 50% | < 50% | < 50% | FC(F)(F)c1ccc(Cl)cc1CN1CCNc2ncc(-c3ccnc(N4CCNCC4)c3)cc21
6 | < 50% | < 50% | < 50% | < 50% | < 50% | < 50% | 66% | < 50% | CC(=O)N1CCN(c2cc(-c3cnc4c(c3)N(Cc3cc(Cl)ccc3C(F)(F)F)CCN4)ccn2)CC1
7 | < 50% | < 50% | < 50% | < 50% | < 50% | < 50% | < 50% | < 50% | CN1CCN(c2ccc(-c3cnc4c(c3)N(Cc3cc(F)ccc3F)CCN4)cn2)CC1
8 | < 50% | < 50% | < 50% | < 50% | < 50% | < 50% | < 50% | < 50% | CN1CCN(c2ccc(-c3cnc4c(c3)N(Cc3c(F)ccc(F)c3Cl)CCN4)cn2)CC1
9 | – | – | < 50% | – | – | < 50% | < 50% | – | O=C(c1ccc(-c2cnc3c(c2)N(Cc2cc(Cl)ccc2C(F)(F)F)CCN3)cc1)N1CCCCC1
10 | < 50% | < 50% | < 50% | < 50% | < 50% | < 50% | < 50% | < 50% | CN1CCN(c2ccc(-c3cnc4c(c3)N(Cc3cc(Cl)ccc3Cl)CCN4)cn2)CC1
